In ChEMBL document CHEMBL1135775 (J Med Chem, 2002):
Several values for one entry are separate records, joined by “and”; a condition that tells them apart may be missing. Equal entries are not always repeated.

What was measured:
[1] = molecular target: T1, Sodium-dependent dopamine transporter (Homo sapiens, UniProt Q01959); test: Inhibition of dopamine uptake in HEK cells expressing human dopamine transporter (hDAT); format: functional, cell-based, HEK293
Method in brief: (§1)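 Scraped HEK293 cells expressing hSERT or hDAT in Krebs-HEPES, preincubated 10 min at 25 °C with test compound. Uptake started with [3H]serotonin or [3H]dopamine (20 nM final), stopped after 10 min by filtration on PEI-soaked GF/C filters.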

[2] = molecular target: T1, Sodium-dependent dopamine transporter; test: Displacement of [125I]- RTI-55 from Dopamine transporter expressed in HEK cells; format: cell-based, HEK293
Method in brief: (§2)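 Membranes from HEK293 cells expressing hDAT, hSERT or hNET (10–15 μg protein) preincubated 10 min with test compound in Krebs-HEPES pH 7.4. Two or three experiments in duplicate; IC50 converted to Ki by Cheng-Prusoff.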

[3] = molecular target: T2, Sodium-dependent noradrenaline transporter (Homo sapiens, UniProt P23975); test: Inhibition of NE uptake in HEK cells expressing human noradrenaline transporter (hNET); format: functional, cell-based, HEK293
[4] = molecular target: T2, Sodium-dependent noradrenaline transporter; test: Displacement of [125I]RTI-55 from human Norepinephrine transporter expressed in HEK cells; format: cell-based, HEK293
[5] = molecular target: T3, Sodium-dependent serotonin transporter (Homo sapiens, UniProt P31645); test: Displacement of [125I]- RTI-55 from Serotonin transporter expressed in HEK cells; format: cell-based, HEK293; method in brief: as §2
[6] = molecular target: T3, Sodium-dependent serotonin transporter; test: Inhibition of 5-HT uptake in HEK cells expressing human serotonin transporter (hSERT); format: functional, cell-based, HEK293; method in brief: as §1
[7] = molecular target: Monoamine transporters; Norepinephrine & dopamine (Homo sapiens) (UniProt Q01959+P23975); test: Selectivity ratio as ratio of IC50 value against NET to that of DAT; format: protein assay
[8] = molecular target: Monoamine transporters; serotonin & dopamine (Homo sapiens) (UniProt P31645+Q01959); test: Selectivity ratio as ratio of IC50 value against SERT to that of DAT; format: protein assay
[9] = Discrimination ratio against SERT as ratio of IC50 to that of Ki uptake to SERT.; format: functional
[10] = Ratio of the IC50 value of Mazindol to that of the compound.; format: functional
[11] = Discrimination ratio against DAT as ratio of IC50 to that of Ki uptake to DAT.; format: functional
[12] = Discrimination ratio against NET as ratio of IC50 to that of Ki uptake to NET.; format: functional
[13] = molecular target: Sodium-dependent dopamine transporter (Rattus norvegicus, UniProt P23977); test: Ability to displace [3H]WIN-35428 from Dopamine Transporter of rat striatal membrane
Method in brief: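 Rat striatum (male Sprague-Dawley, 200-225 g) homogenised in ice-cold sucrose phosphate buffer pH 7.4, washed, resuspended at 10 mg/mL. Filtration on PEI-soaked GF/B filters, scintillation counting. Four experiments in triplicate.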

[14] = molecular target: T1, Sodium-dependent dopamine transporter; test: Ability to block the uptake of […] at the Dopamine transporter of HEK cells expressing cDNA for the human transporter (hDAT); format: functional, cell-based, HEK293
[15] = molecular target: T2, Sodium-dependent noradrenaline transporter; test: Ability to displace [125I]- RTI-55 binding at the Norepinephrine transporter site on HEK cells expressing cDNA for the human transporter (hNET); format: cell-based, HEK293
Method in brief: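 Membranes from HEK293 cells expressing hDAT, hSERT or hNET (10–15 μg protein) preincubated 10 min with test compound in Krebs-HEPES pH 7.4. Then 40–80 pM [125I]RTI-55 added, 90 min at 25 °C, GF/C filtration. […] Two or three experiments in duplicate; IC50 converted to Ki by Cheng-Prusoff.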

[16] = molecular target: Sodium-dependent dopamine transporter (Rattus norvegicus) (UniProt P23977); test: Ability to displace [3H]WIN-35428 from Dopamine Transporter of rat striatal membrane at a concentration of 10 E-6 M
Chain of Sodium-dependent dopamine transporter (Rattus norvegicus) (P23977 whole entry): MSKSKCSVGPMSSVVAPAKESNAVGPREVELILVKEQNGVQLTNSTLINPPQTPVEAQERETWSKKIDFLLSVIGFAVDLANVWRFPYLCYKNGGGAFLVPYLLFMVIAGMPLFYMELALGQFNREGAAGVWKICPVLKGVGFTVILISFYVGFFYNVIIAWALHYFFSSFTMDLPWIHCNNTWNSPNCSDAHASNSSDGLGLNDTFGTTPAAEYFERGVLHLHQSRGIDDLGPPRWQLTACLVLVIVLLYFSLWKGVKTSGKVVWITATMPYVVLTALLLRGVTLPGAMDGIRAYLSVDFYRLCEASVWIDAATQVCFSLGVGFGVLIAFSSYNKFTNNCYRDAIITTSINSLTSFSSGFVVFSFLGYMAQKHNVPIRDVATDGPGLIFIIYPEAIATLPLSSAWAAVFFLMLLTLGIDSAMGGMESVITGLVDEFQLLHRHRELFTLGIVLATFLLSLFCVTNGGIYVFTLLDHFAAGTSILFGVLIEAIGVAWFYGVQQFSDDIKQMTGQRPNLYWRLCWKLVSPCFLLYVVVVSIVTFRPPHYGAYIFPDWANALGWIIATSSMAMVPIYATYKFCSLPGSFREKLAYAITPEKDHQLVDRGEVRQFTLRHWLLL

Chain of Sodium-dependent dopamine transporter (Rattus norvegicus, UniProt P23977) (P23977 whole entry): as above
T1 sequence (Q01959 whole entry): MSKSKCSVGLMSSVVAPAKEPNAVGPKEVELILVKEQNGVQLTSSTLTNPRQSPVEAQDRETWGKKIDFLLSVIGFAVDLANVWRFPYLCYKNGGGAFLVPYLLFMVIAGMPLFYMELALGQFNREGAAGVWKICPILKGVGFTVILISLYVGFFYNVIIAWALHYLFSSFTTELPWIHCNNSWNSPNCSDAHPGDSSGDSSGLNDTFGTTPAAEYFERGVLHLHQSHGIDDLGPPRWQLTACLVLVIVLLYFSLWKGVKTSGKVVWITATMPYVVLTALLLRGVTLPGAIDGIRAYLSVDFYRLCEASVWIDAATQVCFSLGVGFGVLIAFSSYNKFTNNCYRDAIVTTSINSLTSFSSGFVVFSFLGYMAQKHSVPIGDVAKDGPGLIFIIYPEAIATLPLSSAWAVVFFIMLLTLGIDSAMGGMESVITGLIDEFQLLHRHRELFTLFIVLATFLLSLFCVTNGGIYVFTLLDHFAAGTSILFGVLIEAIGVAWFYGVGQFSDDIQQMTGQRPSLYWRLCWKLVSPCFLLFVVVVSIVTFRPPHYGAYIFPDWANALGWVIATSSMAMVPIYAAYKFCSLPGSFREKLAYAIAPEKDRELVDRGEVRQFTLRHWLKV
Chain of Monoamine transporters; Norepinephrine & dopamine (Homo sapiens) (P23975 whole entry, looked up): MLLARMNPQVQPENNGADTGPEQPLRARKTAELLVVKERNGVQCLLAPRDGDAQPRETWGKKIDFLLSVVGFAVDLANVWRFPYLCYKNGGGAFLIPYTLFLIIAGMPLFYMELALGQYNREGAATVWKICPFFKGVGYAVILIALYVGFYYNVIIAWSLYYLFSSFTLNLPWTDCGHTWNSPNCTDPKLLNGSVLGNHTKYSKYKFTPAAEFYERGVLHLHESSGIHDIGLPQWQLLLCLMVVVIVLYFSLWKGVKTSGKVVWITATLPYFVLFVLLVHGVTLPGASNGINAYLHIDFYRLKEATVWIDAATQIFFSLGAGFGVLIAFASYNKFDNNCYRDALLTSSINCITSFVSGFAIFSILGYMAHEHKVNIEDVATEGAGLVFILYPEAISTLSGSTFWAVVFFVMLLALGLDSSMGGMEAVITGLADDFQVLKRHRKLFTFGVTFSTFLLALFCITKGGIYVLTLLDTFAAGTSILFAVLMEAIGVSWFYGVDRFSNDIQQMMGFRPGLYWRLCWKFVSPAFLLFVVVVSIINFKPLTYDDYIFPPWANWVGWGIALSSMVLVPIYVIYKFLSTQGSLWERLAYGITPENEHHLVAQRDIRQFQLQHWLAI
Chain of Monoamine transporters; Norepinephrine & dopamine (Homo sapiens) (Q01959 whole entry, looked up): as the sequence (Q01959 whole entry) above
T2 sequence (P23975 whole entry): as the sequence (P23975 whole entry, looked up) above
Chain of Monoamine transporters; serotonin & dopamine (Homo sapiens) (P31645 whole entry, looked up): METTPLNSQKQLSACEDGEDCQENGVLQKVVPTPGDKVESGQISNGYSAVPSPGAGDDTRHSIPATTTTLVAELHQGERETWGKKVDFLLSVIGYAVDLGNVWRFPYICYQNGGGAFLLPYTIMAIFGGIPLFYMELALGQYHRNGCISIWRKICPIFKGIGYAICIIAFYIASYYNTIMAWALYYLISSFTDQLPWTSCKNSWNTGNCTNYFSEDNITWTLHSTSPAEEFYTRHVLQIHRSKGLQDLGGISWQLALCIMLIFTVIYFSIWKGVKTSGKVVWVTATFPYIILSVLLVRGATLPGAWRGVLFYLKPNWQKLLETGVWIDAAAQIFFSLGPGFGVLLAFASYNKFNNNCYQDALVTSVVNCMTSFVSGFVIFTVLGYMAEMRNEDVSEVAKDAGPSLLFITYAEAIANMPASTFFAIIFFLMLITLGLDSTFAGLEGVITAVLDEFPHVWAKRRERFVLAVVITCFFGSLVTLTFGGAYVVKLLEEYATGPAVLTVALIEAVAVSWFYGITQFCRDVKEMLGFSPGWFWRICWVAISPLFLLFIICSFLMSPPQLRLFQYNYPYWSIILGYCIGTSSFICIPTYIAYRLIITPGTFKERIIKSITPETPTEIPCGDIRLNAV
Chain of Monoamine transporters; serotonin & dopamine (Homo sapiens) (Q01959 whole entry, looked up): as the sequence (Q01959 whole entry) above
T3 sequence (P31645 whole entry): as the sequence (P31645 whole entry, looked up) above

SMILES: Oc1ccc(C2(O)c3ccccc3C3=NCCCN32)cc1 (stereo not given)
- IC50 [1]: 59 nM
- Ki [2]: 87.1 nM
- IC50 [3]: 1.9 nM
- Ki [4]: 380 nM
- Ki [5]: 77 nM
- IC50 [6]: 60 nM
- Ratio [7]: 4.4
- Ratio [8]: 0.9
- Ratio [9]: 0.8
- Ratio [10]: 2.4
- Ratio [11]: 0.7
- Ratio [12]: 0.005

SMILES: Cc1cc(C)c2c(c1)C1=NCCN1C2(O)c1ccc(Cl)cc1 (stereo not given)
- Ratio [10]: 0.6

SMILES: OC1(c2ccc(Cl)cc2)c2c(ccc3c2OCO3)C2=NCCN21 (stereo not given)
- Ratio [10]: 0.1

SMILES: COc1ccc(C2(O)c3ccccc3C3=NCCCN32)cc1 (stereo not given)
- IC50 [1]: 30.4 nM
- Ki [2]: 36.2 nM
- IC50 [3]: 4.1 nM
- Ki [4]: 84 nM
- Ki [5]: 55.9 nM
- IC50 [6]: 94 nM
- Ratio [7]: 2.3
- Ratio [8]: 1.5
- Ratio [9]: 1.7
- Ratio [10]: 3.2
- Ratio [11]: 0.8
- Ratio [12]: 0.05

SMILES: OC1(c2ccccn2)c2ccccc2C2=NCCN21 (stereo not given)
- Ratio [10]: < 0.002

SMILES: OC1(c2ccc(Cl)cc2)c2ccccc2C2=NCCN21 (stereo not given) [MAZINDOL]
- IC50 [3]: 4.9 nM
- IC50 [6]: 94 nM

SMILES: OC1(c2ccccc2)c2cc(Cl)ccc2C2=NCCN21 (stereo not given)
- Ratio [10]: 0.1

SMILES: OC1(c2ccc(OCc3ccccc3)cc2)c2ccccc2C2=NCCCN21 (stereo not given)
- Ratio [10]: 0.1

SMILES: OC1(c2ccc3c(c2)OCCO3)c2ccccc2C2=NCCN21 (stereo not given)
- Ratio [10]: 0.03

SMILES: COc1ccc(C2(O)c3ccccc3C3=NCCCN32)cc1OC (stereo not given)
- Ratio [10]: 0.1

SMILES: OC1(c2ccncc2)c2ccccc2C2=NCCN21 (stereo not given)
- Ratio [10]: 0.1

SMILES: Clc1ccc(C2c3ccccc3C3=NCCN32)cc1 (stereo not given)
- IC50 [1]: 6 nM
- Ki [2]: 23 nM
- IC50 [3]: 6.9 nM
- Ki [4]: 170 nM
- Ki [5]: 26 nM
- IC50 [6]: 15 nM
- Ratio [10]: 1.4

SMILES: OC1(c2ccc3c(c2)OCO3)c2ccccc2C2=NCCN21 (stereo not given)
- Ratio [10]: 0.4

SMILES: OC1(c2ccc3c(c2)OCO3)c2ccccc2C2=NCCCN21 (stereo not given)
- IC50 [13]: 1.94 nM
- IC50 [14]: 2.21 nM
- Ki [2]: 2.55 nM
- Ki [15]: 8.8 nM
- IC50 [3]: 0.62 nM
- Ki [5]: 25.6 nM
- IC50 [6]: 83 nM
- Ratio [7]: 3.5
- Ratio [8]: 10
- Ratio [9]: 3.2
- Ratio [11]: 0.8
- Ratio [12]: 0.07

SMILES: OC1(c2ccc(Cl)cc2)c2ccccc2C2=NCCCN21 (stereo not given)
- IC50 [1]: 3.7 nM
- IC50 [3]: 4.9 nM
- IC50 [6]: 53 nM
- Ratio [7]: 10.6
- Ratio [8]: 23
- Ratio [9]: 1.4
- Ratio [10]: 8.1 and 10.1
- Ratio [11]: 2.2
- Ratio [12]: 2.2

SMILES: COc1cccc2c1C1=NCCN1C2(O)c1ccc(Cl)cc1 (stereo not given)
- IC50 [1]: 42 nM
- Ki [2]: 2.9 nM
- IC50 [3]: 4.7 nM
- Ki [4]: 6.8 nM
- Ki [5]: 870 nM
- IC50 [6]: 280 nM
- Ratio [7]: 2.3
- Ratio [8]: 300
- Ratio [9]: 0.3
- Ratio [10]: 9
- Ratio [11]: 14.5
- Ratio [12]: 0.7

SMILES: OC1(c2ccccc2)c2c(Cl)cccc2C2=NCCN21 (stereo not given)
- Ratio [10]: 0.1

SMILES: OC1(c2ccc(-c3ccccc3)cc2)c2ccccc2C2=NCCN21 (stereo not given)
- inhibition [16]: 14.1%
- Ratio [10]: < 0.002

SMILES: C=CCOc1cccc(C2(O)c3ccccc3C3=NCCCN32)c1 (stereo not given)
- IC50 [13]: 219 nM
- Ratio [10]: 0.2

SMILES: OC1(c2ccc(Cl)cc2)c2cccc(F)c2C2=NCCN21 (stereo not given)
- IC50 [1]: 91 nM
- Ki [2]: 23.1 nM
- IC50 [3]: 5 nM
- Ki [4]: 0.9 nM
- Ki [5]: 38.1 nM
- IC50 [6]: 129 nM
- Ratio [7]: 0.04
- Ratio [8]: 1.65
- Ratio [9]: 3.4
- Ratio [10]: 3.5
- Ratio [11]: 4
- Ratio [12]: 5.6

SMILES: COCC1(c2ccc(Cl)cc2)c2ccccc2C2=NCCCN21 (stereo not given)
- Ratio [10]: < 0.002

SMILES: OC1(c2cccnc2)c2ccccc2C2=NCCN21 (stereo not given)
- Ratio [10]: 0.013

SMILES: COc1ccc2c(c1)C(O)(c1ccc(Cl)cc1)N1CCN=C21 (stereo not given)
- IC50 [1]: 16.7 nM
- Ki [2]: 6 nM
- IC50 [3]: 1.46 nM
- Ki [4]: 23 nM
- Ki [5]: 1030 nM
- IC50 [6]: 1960 nM
- Ratio [7]: 3.9
- Ratio [8]: 172
- Ratio [9]: 1.9
- Ratio [10]: 3.2
- Ratio [11]: 2.8
- Ratio [12]: 0.06

SMILES: COc1ccc(C2(O)c3ccccc3C3=NCCN32)cc1 (stereo not given)
- Ratio [10]: 0.4

SMILES: COc1ccc(C2(O)c3ccccc3C3=NCCN32)cc1OC (stereo not given)
- Ratio [10]: 0.001

SMILES: COC(=O)c1ccc(C2(O)c3ccccc3C3=NCCN32)cc1 (stereo not given)
- Ratio [10]: 0.002

SMILES: CC1(c2ccc(Cl)cc2)c2ccccc2C2=NCCCN21 (stereo not given)
- Ratio [10]: 0.3

SMILES: Cc1ccc(C2(O)c3ccccc3C3=NCCN32)cc1 (stereo not given)
- Ratio [10]: 0.1

SMILES: C=CCOc1ccc(C2(O)c3ccccc3C3=NCCCN32)cc1 (stereo not given)
- Ratio [10]: 0.1

SMILES: OC1(c2ccc(Cl)cc2)c2cccc(-c3ccccc3)c2C2=NCCN21 (stereo not given)
- Ratio [10]: 0.1

SMILES: COc1cccc2c1C(O)(c1ccc(Cl)cc1)N1CCN=C21 (stereo not given)
- IC50 [1]: 60 nM
- Ki [2]: 10.3 nM
- IC50 [3]: 1.73 nM
- Ki [4]: 23.1 nM
- Ki [5]: 1990 nM
- IC50 [6]: 3600 nM
- Ratio [7]: 2.2
- Ratio [8]: 193
- Ratio [9]: 1.8
- Ratio [10]: 0.6
- Ratio [11]: 5.8
- Ratio [12]: 0.07

SMILES: OC1(c2ccc(Cl)cc2)c2cc(Cl)c(Cl)cc2C2=NCCN21 (stereo not given)
- IC50 [1]: 6 nM
- Ki [2]: 1.05 nM
- IC50 [3]: 10 nM
- Ki [4]: 40 nM
- Ki [5]: 1350 nM
- IC50 [6]: 444 nM
- Ratio [7]: 38
- Ratio [8]: 1280
- Ratio [9]: 0.3
- Ratio [10]: 0.6
- Ratio [11]: 5.7
- Ratio [12]: 0.3

SMILES: COc1cc(C2(O)c3ccccc3C3=NCCN32)cc(OC)c1OC (stereo not given)
- Ratio [10]: < 0.002

SMILES: OC1(c2ccc(C(F)(F)F)cc2)c2ccccc2C2=NCCN21 (stereo not given)
- Ratio [10]: 0.03

SMILES: CN(C)Cc1ccc(C2(O)c3ccccc3C3=NCCN32)cc1 (stereo not given)
- Ratio [10]: 0.003

SMILES: OC1(c2cccc(C(F)(F)F)c2)c2ccccc2C2=NCCN21 (stereo not given)
- Ratio [10]: 0.04

SMILES: COC1(c2ccc(Cl)cc2)c2ccccc2C2=NCCN21 (stereo not given)
- IC50 [13]: 1010 nM
- Ratio [10]: 0.008

SMILES: OC1(c2ccccc2)c2ccccc2C2=NCCN21 (stereo not given)
- IC50 [1]: 730 nM
- Ki [2]: 1070 nM
- IC50 [3]: 2.8 nM
- Ki [4]: 100 nM
- Ki [5]: 1760 nM
- IC50 [6]: 2140 nM
- Ratio [7]: 0.1
- Ratio [8]: 1.6
- Ratio [9]: 1.2
- Ratio [10]: 0.1
- Ratio [11]: 0.7
- Ratio [12]: 0.03
